Measurements pooled from the literature.
Lines come from different studies, so protocols differ.
Organism: Candida albicans
Observed: microbial growth
Technique: broth dilution

Structure (SMILES) | test system | setting | MIC
Cc1ccc(N=Nc2c(N)nn3c(-c4ccco4)cc(-c4ccc(OCc5ccccc5)cc4)nc23)cc1 | ATCC10231 |  | 31.3 µg/mL
COc1ccc(N2N=C(C(=O)c3ccc(Nc4cnccn4)cc3)SC2=C(C#N)C#N)cc1 | ATCC10231 |  | 12.5 µg/mL
C/C(=N\C1CCCCC1/N=C(\C)c1c(O)c2ccccc2oc1=O)c1c(O)c2ccccc2oc1=O (centres unmarked) |  | 48 h | 31.2 µg/mL
CC(=O)ON=C1C=CC(=C(C#N)c2ccccc2)C=C1 | ATCC10231 | 48 h | 2 µg/mL
Cc1ccc(-c2cc(-c3ccc(OCc4ccccc4)cc3)nc3c(N=Nc4ccc(F)cc4)c(N)nn23)cc1 | ATCC10231 |  | 62.5 µg/mL
O=C1/C(=C/c2ccc3ccccc3c2O)NC(=S)N1c1ccccc1 | ATCC10 ATCC10231 |  | 20 µg/mL
OC(Cn1cncn1)(Cn1cncn1)c1ccc(F)cc1F | 8 | 24 h | 1 µg/mL
CC(=O)C1=NN(c2ccccc2)C(=C(C#N)C(=O)c2ccc(Nc3cnccn3)cc2)S1 | ATCC10231 |  | 100 µg/mL
CCn1c2ccccc2c2cc(CNC)ccc21 | SN152 | 24 h | 64 µg/mL
CC(=O)N1CCN(c2ccc(OCC3COC(Cn4ccnc4)(c4ccc(Cl)cc4Cl)O3)cc2)CC1 (centres unmarked) | 14936 | 48 h | 2 µM
CC(=O)N1CCN(c2ccc(OCC3COC(Cn4ccnc4)(c4ccc(Cl)cc4Cl)O3)cc2)CC1 (centres unmarked) |  | 48 h | 1.95 µg/mL
C#CCOC(=O)ON=C1C=CC(=C(C#N)c2ccccc2)C=C1 | ATCC10231 | 48 h | 4 µg/mL
Nc1nn2c(-c3ccco3)cc(-c3ccc(OCc4ccccc4)cc3)nc2c1N=Nc1ccc(F)cc1 | ATCC10231 |  | 125 µg/mL
C/C(=N\C(=S)/N=C(\C)c1c(O)c2ccccc2oc1=O)c1c(O)c2ccccc2oc1=O |  | 48 h | 3.9 µg/mL
C=CC(=O)ON=C1C=CC(=C(C#N)c2ccccc2)C=C1 | ATCC10231 | 48 h | 2 µg/mL
C[C@@H]1[C@H](O)[C@@H](C)/C=C/C=C/C=C/C=C/C=C/C=C/C=C/[C@H](O[C@@H]2O[C@H](C)[C@@H](O)[C@H](N)[C@@H]2O)C[C@@H]2O[C@](O)(C[C@@H](O)C[C@@H](O)[C@H](O)CC[C@@H](O)C[C@@H](O)CC(=O)O[C@H]1C)C[C@H](O)[C@H]2C(=O)O | 17546 | 48 h | < 0.25 µM
C/C(=N\CCNCC/N=C(\C)c1c(O)c2ccccc2oc1=O)c1c(O)c2ccccc2oc1=O |  | 48 h | 7.81 µg/mL
COc1ccc(N=Nc2c(N)nn3c(-c4ccc(Cl)cc4Cl)cc(-c4ccc(OCc5ccccc5)cc4)nc23)cc1 | ATCC10231 |  | 62.5 µg/mL
OC(Cn1cncn1)(Cn1cncn1)c1ccc(F)cc1F | ATCC90028 | 48 h | 8 µg/mL
N#CC(=C1C=CC(=NOC(=O)OCc2ccccc2)C=C1)c1ccccc1 | ATCC10231 | 48 h | 256 µg/mL
COc1ccc(N=Nc2c(N)nn3c(-c4ccc(C)cc4)cc(-c4ccc(OCc5ccccc5)cc4)nc23)cc1 | ATCC10231 |  | 62.5 µg/mL
COc1ccc(-n2nc(C(=O)c3ccc(Nc4cnccn4)cc3)sc2=N)cc1 | ATCC10231 |  | 50 µg/mL
C[C@@H]1[C@H](O)[C@@H](C)/C=C/C=C/C=C/C=C/C=C/C=C/C=C/[C@H](O[C@@H]2O[C@H](C)[C@@H](O)[C@H](N)[C@@H]2O)C[C@@H]2O[C@](O)(C[C@@H](O)C[C@@H](O)[C@H](O)CC[C@@H](O)C[C@@H](O)CC(=O)O[C@H]1C)C[C@H](O)[C@H]2C(=O)O | ATCC10231 | 48 h | 2 µg/mL
C/C(=N\N=C(/C)c1c(O)c2ccccc2oc1=O)c1c(O)c2ccccc2oc1=O |  | 48 h | 125 µg/mL
OC(Cn1cncn1)(Cn1cncn1)c1ccc(F)cc1F | SP3903 | 48 h | 4 µM
COc1ccc(N2N=C(C(C)=O)SC2=C(C#N)C(=O)c2ccc(Nc3cnccn3)cc2)cc1 | ATCC10231 |  | 25 µg/mL
